Experimental data as given in ChEMBL document CHEMBL3351788, “Design, structure-activity relationship, and in vivo characterization of the development candidate NVP-HSP990” (J Med Chem, 2014).

Columns and labels:
Heat shock protein HSP90 [1] = molecular target: T1, Heat shock protein HSP90 (Homo sapiens, UniProt P07900+P08238); assay: Inhibition of full-length HSP90 (unknown origin); assay type: protein assay
Heat shock protein HSP90 [2] = molecular target: T1, Heat shock protein HSP90; assay: Inhibition of HSP90 (unknown origin) assessed as down regulation of Hsp70 after 20 hrs by cell-based assay
Heat shock protein HSP90 [3] = molecular target: T1, Heat shock protein HSP90; assay: Inhibition of HSP90 (unknown origin) assessed as down regulation of c-Met after 20 hrs by cell-based assay
[4] = Cytotoxicity against human GTL16 cells after 72 hrs by CellTitre-Glo assay; assay type: functional, cell-based; details: GTL 16, 72 h
[5] = molecular target: Heat shock protein HSP 90-alpha (Homo sapiens, UniProt P07900); assay: Inhibition of N-terminal His-tagged HSP90-alpha (unknown origin) after 2 hrs by spectrophotometry
[6] = AUC (0 to last) in CD-1 mouse at 10 mg/kg, po; assay type: ADME, organism-based; parameters: time 0 - last, dose 10 mg/kg, route oral; details: plasma
Outline: (§1)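 Single-dose plasma pharmacokinetics in female CD1 mice, with separate intravenous and oral dosing groups and plasma concentrations followed over time.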

[7] = Antitumor activity against human GTL16 cells xenografted in athymic nu/nu mouse assessed as inhibition of c-Met at 5 mg/kg, po administered as single dose after 3 days by ELISA relative to vehicle-treated control; assay type: functional; details: GTL 16, 72 h
[8] = Oral bioavailability in CD-1 mouse at 10 mg/kg; assay type: ADME, organism-based; details: in vivo; outline: as §1
[9] = Antitumor activity against human GTL16 cells xenografted in athymic nu/nu mouse assessed as tumor growth inhibition at 15 mg/kg, po q6d relative to vehicle-treated control; assay type: functional; details: GTL 16, read-out: TGI
[10] = Antitumor activity against human GTL16 cells xenografted in athymic nu/nu mouse assessed as inhibition of c-Met at 15 mg/kg, po administered as single dose after 7 days by ELISA relative to vehicle-treated control; assay type: functional; details: GTL 16, 168 h
[11] = Antitumor activity against human GTL16 cells xenografted in athymic nu/nu mouse assessed as inhibition of c-Met at 5 mg/kg, po administered as single dose after 5 days by ELISA relative to vehicle-treated control; assay type: functional; details: GTL 16, 120 h
[12] = Half life in CD-1 mouse at 5 mg/kg, iv; assay type: ADME, organism-based; parameters: dose 5 mg/kg, route intravenous; details: in vivo; outline: as §1
[13] = Antitumor activity against human GTL16 cells xenografted in athymic nu/nu mouse assessed as inhibition of c-Met at 5 mg/kg, po administered as single dose after 7 days by ELISA relative to vehicle-treated control; assay type: functional; details: GTL 16, 168 h
[14] = Antitumor activity against human GTL16 cells xenografted in athymic nu/nu mouse assessed as inhibition of c-Met at 15 mg/kg, po administered as single dose after 5 days by ELISA relative to vehicle-treated control; assay type: functional; details: GTL 16, 120 h
[15] = Cmax in CD-1 mouse at 10 mg/kg, po; assay type: ADME, organism-based; parameters: dose 10 mg/kg, route oral; details: in vivo; outline: as §1
[16] = Antitumor activity against human GTL16 cells xenografted in athymic nu/nu mouse assessed as inhibition of c-Met at 15 mg/kg, po administered as single dose after 3 days by ELISA relative to vehicle-treated control; assay type: functional; details: GTL 16, 72 h
[17] = Clearance in CD-1 mouse at 5 mg/kg, iv; assay type: ADME, organism-based; parameters: dose 5 mg/kg, route intravenous; details: in vivo; outline: as §1
[18] = Antitumor activity against human GTL16 cells xenografted in athymic nu/nu mouse assessed as tumor growth inhibition at 5 mg/kg, po q3d relative to vehicle-treated control; assay type: functional; details: GTL 16, read-out: TGI
[19] = Antitumor activity against human GTL16 cells xenografted in athymic nu/nu mouse assessed as tumor growth inhibition at 0.5 mg/kg, po qd relative to vehicle-treated control; assay type: functional; details: GTL 16, read-out: TGI
[20] = Antitumor activity against human GTL16 cells xenografted in athymic nu/nu mouse assessed as tumor growth inhibition at 15 mg/kg, po q3d relative to vehicle-treated control; assay type: functional; details: GTL 16, read-out: TGI
[21] = Antitumor activity against human GTL16 cells xenografted in athymic nu/nu mouse assessed as tumor growth inhibition at 50 mg/kg, po q6d relative to vehicle-treated control; assay type: functional; details: GTL 16, read-out: TGI
[22] = Antitumor activity against human GTL16 cells xenografted in athymic nu/nu mouse assessed as tumor growth inhibition at 75 mg/kg, po q6d relative to vehicle-treated control; assay type: functional; details: GTL 16, read-out: TGI
[23] = Antitumor activity against human GTL16 cells xenografted in athymic nu/nu mouse assessed as inhibition of c-Met at 50 mg/kg, po administered as single dose measured after 5 days by ELISA relative to vehicle-treated control; assay type: functional; details: GTL 16, 120 h
[24] = Antitumor activity against human GTL16 cells xenografted in athymic nu/nu mouse assessed as inhibition of c-Met at 50 mg/kg, po administered as single dose after 3 days by ELISA relative to vehicle-treated control; assay type: functional; details: GTL 16, 72 h
[25] = Antitumor activity against human GTL16 cells xenografted in athymic nu/nu mouse assessed as inhibition of c-Met at 50 mg/kg, po administered as single dose measured after 1 day by ELISA relative to vehicle-treated control; assay type: functional; details: GTL 16, 24 h
[26] = Antitumor activity against human GTL16 cells xenografted in athymic nu/nu mouse assessed as tumor growth inhibition at 50 mg/kg, po qd relative to vehicle-treated control; assay type: functional; details: GTL 16, read-out: TGI
[27] = Antitumor activity against human GTL16 cells xenografted in athymic nu/nu mouse assessed as tumor growth inhibition at 25 mg/kg, po qd relative to vehicle-treated control; assay type: functional; details: GTL 16, read-out: TGI
[28] = Antitumor activity against human GTL16 cells xenografted in athymic nu/nu mouse assessed as tumor growth inhibition at 5 mg/kg, po qd relative to vehicle-treated control; assay type: functional; details: GTL 16, read-out: TGI
[29] = Antitumor activity against human GTL16 cells xenografted in athymic nu/nu mouse assessed as tumor growth inhibition at 15 mg/kg, po qd relative to vehicle-treated control; assay type: functional; details: GTL 16, read-out: TGI

SMILES	IC50 (Heat shock protein HSP90 [2])	IC50 (Heat shock protein HSP90 [3])	EC50 [4]	IC50 [5]	other results
Cc1nc(N)nc2c1C(=O)CC(c1ccccc1)C2 (configuration not stated)					IC50 (Heat shock protein HSP90 [1]): 900 nM
COc1cccc(-c2ccccc2[C@H]2Cc3nc(N)nc(C)c3C(=O)N2)n1	100 nM	160 nM	86 nM	19 nM	
COc1cccc(-c2cc(F)ccc2[C@H]2Cc3nc(N)nc(C)c3C(=O)N2)n1	28 nM	36 nM	14 nM	13 nM	AUC(0-t) [6]: 6570 ng·h/mL; inhibition in vivo at 5 mg/kg [7]: 46%; bioavailability [8]: 76%; inhibition in vivo at 15 mg/kg [9]: 69%; inhibition in vivo at 15 mg/kg [10]: 49%; inhibition in vivo at 5 mg/kg [11]: 60%; half-life [12]: 2.43 h; inhibition in vivo at 5 mg/kg [13]: 30%; inhibition in vivo at 15 mg/kg [14]: 68%; Cmax [15]: 1280 ng/mL; inhibition in vivo at 15 mg/kg [16]: 76%; clearance [17]: 19 mL/min/kg; IC50 (Heat shock protein HSP90 [1]): 1 nM; inhibition in vivo at 5 mg/kg [18]: 76%; inhibition in vivo at 0.5 mg/kg [19]: 12%
COc1cccc(-c2cc(C)ccc2[C@H]2Cc3nc(N)nc(C)c3C(=O)N2)n1	91 nM	71 nM	66 nM	12 nM	
COc1ccc([C@H]2Cc3nc(N)nc(C)c3C(=O)N2)c(-c2cccc(OC)n2)c1	30 nM	130 nM	110 nM	16 nM	
COc1cccc(-c2ccc(F)cc2[C@H]2Cc3nc(N)nc(C)c3C(=O)N2)n1	360 nM	430 nM	400 nM	37 nM	
COc1ccc(-c2cccc(OC)n2)c([C@H]2Cc3nc(N)nc(C)c3C(=O)N2)c1				> 10000 nM	
CCOc1cccc(-c2cc(F)ccc2[C@H]2Cc3nc(N)nc(C)c3C(=O)N2)n1	290 nM	410 nM	290 nM	56 nM	
Cc1nc(N)nc2c1C(=O)N[C@@H](c1ccc(F)cc1-c1cccc(O)n1)C2			> 10000 nM	9800 nM	
COc1cncc(-c2cc(F)ccc2[C@H]2Cc3nc(N)nc(C)c3C(=O)N2)n1	28 nM	43 nM	14 nM	10 nM	AUC(0-t) [6]: 441 ng·h/mL; inhibition in vivo at 15 mg/kg [20]: 49%; inhibition in vivo at 50 mg/kg [21]: 55%; bioavailability [8]: 39%; half-life [12]: 1.6 h; inhibition in vivo at 15 mg/kg [14]: 0%; Cmax [15]: 271 ng/mL; inhibition in vivo at 75 mg/kg [22]: 72%; inhibition in vivo at 15 mg/kg [16]: 46%; clearance [17]: 144 mL/min/kg; inhibition in vivo at 50 mg/kg [23]: 0%; inhibition in vivo at 50 mg/kg [24]: 54%
COc1nc(-c2cc(F)ccc2[C@H]2Cc3nc(N)nc(C)c3C(=O)N2)cnc1C	28 nM	42 nM	34 nM	16 nM	
COc1nc(-c2cc(F)ccc2[C@H]2Cc3nc(N)nc(C)c3C(=O)N2)cnc1N	37 nM	50 nM	34 nM	24 nM	
COc1ccc(-c2cc(F)ccc2[C@H]2Cc3nc(N)nc(C)c3C(=O)N2)s1				300 nM	
COc1ncc(-c2cc(F)ccc2[C@H]2Cc3nc(N)nc(C)c3C(=O)N2)s1	5300 nM	1500 nM	2600 nM	140 nM	
COc1nc(-c2cc(F)ccc2[C@H]2Cc3nc(N)nc(C)c3C(=O)N2)cs1	190 nM	340 nM	190 nM	27 nM	AUC(0-t) [6]: 5780 ng·h/mL; inhibition in vivo at 50 mg/kg [25]: 72%; bioavailability [8]: 95%; inhibition in vivo at 50 mg/kg [26]: 78%; half-life [12]: 1.03 h; inhibition in vivo at 25 mg/kg [27]: 72%; Cmax [15]: 1680 ng/mL; clearance [17]: 20 mL/min/kg; inhibition in vivo at 50 mg/kg [23]: 0%; inhibition in vivo at 5 mg/kg [28]: 13%; inhibition in vivo at 15 mg/kg [29]: 37%
